High-throughput results from PubChem.
Shown are actives, neighbours in structure and some others; about 3.1% of the full set was active somewhere.
V-ATPase pH: regulators of yeast V-ATPase proton pumping, primary screen, pHLuorin cytosolic pH fluorescence | S. cerevisiae | response, % at 10 µM | actives 0.37% (n = 350,000) | AID 504577, 2011; in the data active = response mostly above about 7.3%, no sharp cut-off; inactive = mostly below about 5.4%; also: actives read high
ADAM10 inh: human ADAM10 inhibitors, primary screen, biochemical, QFRET, HTS; recombinant ADAM10, EDANS/DABCYL FRET peptide cleavage, 3 h; inhibition, % at 7 µM; actives 0.62% (n = 370,000); AID 720582, 2013;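 active = inhibition above a per-campaign cutoff equal to the mean of compounds falling between control-based bounds plus 3 SD, cut at about 20% in these data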;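 also: 0% = DMSO wells while the 100% control is not disclosed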
Target sequence (O14672 214-748 limits assumed): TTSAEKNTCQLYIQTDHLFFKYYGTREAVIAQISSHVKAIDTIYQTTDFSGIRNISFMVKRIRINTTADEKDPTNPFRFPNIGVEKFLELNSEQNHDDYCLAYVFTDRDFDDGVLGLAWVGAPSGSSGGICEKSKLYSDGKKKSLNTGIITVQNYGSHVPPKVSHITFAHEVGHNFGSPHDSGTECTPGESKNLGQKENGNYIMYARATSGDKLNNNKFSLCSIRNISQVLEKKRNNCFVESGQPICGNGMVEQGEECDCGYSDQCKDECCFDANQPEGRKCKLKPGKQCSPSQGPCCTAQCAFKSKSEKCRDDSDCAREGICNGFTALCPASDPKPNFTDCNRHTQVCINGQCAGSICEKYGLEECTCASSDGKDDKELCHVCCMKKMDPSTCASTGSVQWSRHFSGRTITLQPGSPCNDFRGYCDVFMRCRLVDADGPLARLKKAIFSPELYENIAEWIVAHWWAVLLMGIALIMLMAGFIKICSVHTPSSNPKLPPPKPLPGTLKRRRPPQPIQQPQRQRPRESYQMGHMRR
aDG glyco up: activators of alpha-DG glycosylation, primary screen, uHTS, Pro5-aDG cells, AlphaScreen. alpha-DG glycosylation AlphaScreen (IIH6); 0% Pro5, 100% B10-LARGE cell signal. activation, % at 10 µM. actives 0.22% (n = 360,000);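 active = activation of at least 8% versus controls, or a plate z-score of at least 8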;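 also: Pro5 are CHO cells carrying HIG-tagged alpha-DG that lacks glycosylation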
Lipid droplet: inhibitors of hepatocyte lipid droplet formation, primary screen, imaging, high-throughput imaging, BODIPY stain. AID 1656, 2009. AML12 mouse hepatocytes, oleate lipid droplets. actives 0.4% (n = 240,000). inhibition, % at 6.5 µM;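 active = lipid droplet intensity inhibited by at least 50%, with more than 500 cells counted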
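Material – mouse AML12 hepatocyte cell line, fixed after treatment · Compound dosing – one dose, 6.5 µM compound · Times – compound with oleate, overnight · Measured by – Image-based BODIPY and DAPI two-channel analysis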
ADAM17 inh: ADAM17 inhibitors, primary screen, biochemical, QFRET | actives 0.83% (n = 370,000) | AID 720648, 2013 | inhibition, % at 6.95 µM | recombinant ADAM17, EDANS/DABCYL FRET peptide cleavage;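 active = inhibition above the mean of compounds lying between control limits plus 3 SD, set per campaign, cut at about 8.5% in these data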;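 also: 0% = DMSO-only wells as the low control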
MPTP block: mitochondrial permeability transition pore inhibitors, primary screen, biochemical, isolated mouse mitochondria, absorbance; actives 1.4% (n = 360,000); inhibition, % at 10 µM; Ca2+ swelling absorbance, 30 min;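 active = inhibition of 50% or more, scaled per plate between neutral and stimulator controls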;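 also: 0% = DMSO wells given calcium and 100% = 1 mM EGTA wells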
VATPase regulator: yeast V-ATPase proton pumping modulators, confirmation, S. cerevisiae, pH-sensitive GFP, second cherry-pick; response, % at 10 µM; S. cerevisiae pHLuorin cytosolic pH, V-ATPase proton transport; actives 2% (n = 980); shares compounds with V-ATPase pH; AID 602197, 2012; in the data active = response above about 24%;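 also: plate controls were vehicle wells for no effect and positive control wells for full effect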
* hit, by the source's call; i = inactive; nt = no result shown.

SMILES | V-ATPase pH | ADAM10 inh | aDG glyco up | Lipid droplet | ADAM17 inh | MPTP block | VATPase regulator
O=C(CCCC(=O)N(c1ccc(F)cc1)C(C(=O)NC1CCCC1)c1ccc(O)cc1)Nc1ccccn1 (stereo unspecified) | 11.3* | -4.4 | 0.0 | -3.1 | -4.1 | 0.7 | 1.2
CC(C)(C)OC(=O)NCC(=O)NNC(=O)C(C(=O)OCc1ccccc1)c1ccccc1 (stereo unspecified) | 8.8* | 6.7 | 0.1 | nt | 2.0 | 0.3 | -0.7
CC(NC(=O)c1ccc(F)cc1)C(=O)NC1=NCCS1 (stereo unspecified) | -4.0 | -6.9 | -0.1 | -4.1 | -1.9 | -2.0 | -1.6
NS(=O)(=O)c1ccc(NN=C2CCN(Cc3ccccc3)CC2)c([N+](=O)[O-])c1 | 16.1* | 11.7 | 0.5 | -17.2 | -1.6 | 2.0 | 3.7
COc1ccc(-c2nnc(SCc3cccc(F)c3)n2-c2ccccc2)cc1 | nt | 11.8 | nt | nt | 6.3 | nt | nt
O=C(Oc1ccc2ccc(=O)oc2c1)c1cccs1 | 25.3* | i | -0.1 | -0.7 | i | -0.9 | 0.6
COc1cc(OC)cc(C(=O)N2CCCC(c3nc(-c4ccc(C)o4)no3)C2)c1 (stereo unspecified) | -0.2 | 11.3 | 0.1 | 2.1 | 2.8 | -2.8 | nt
Cc1cc(N2CCN(c3ccccn3)CC2)n2nc(C)nc2n1 | 8.4* | 0.9 | -0.1 | nt | -2.9 | -0.2 | 0.5
Cc1c(N=Cc2c(O)n(C3CCCCC3)c(=O)[nH]c2=O)c(=O)n(-c2ccccc2)n1C | 19.3* | 9.6 | 0.0 | nt | 3.5 | -16.9 | -30.5
CCOC(=O)Cn1c(S(=O)(=O)Cc2ccccc2)nc2ccccc21 | -5.1 | -10.6 | 0.1 | -5.2 | -2.1 | -0.9 | -2.0
Cc1ccc(S(=O)(=O)NCC(c2ccco2)S(=O)(=O)c2ccccc2)cc1 (stereo unspecified) | -1.5 | -2.3 | 0.6 | nt | -0.5 | -2.2 | nt
COc1ccc(CN(CCN2CCOCC2)C(=O)c2ccccc2C)cc1OC | nt | -3.9 | nt | nt | -4.0 | nt | nt
CC(=O)CC[C@@H]1CC[C@]2(CCCN(C(=O)c3ccno3)C2)O1 | nt | -1.3 | nt | nt | 0.0 | nt | nt
CCOC(=O)Cn1c(=O)c(-c2ccccc2N)nc2ccccc21 | -3.1 | -8.1 | 0.0 | 2.2 | -2.3 | -1.1 | 0.1
Clc1cccc(CSC2=NCCCN2)c1 | -1.7 | nt | nt | -10.7 | nt | nt | 2.7
C[C@@H]1[C@@H](c2ccccc2)c2cc3ccccc3nc2C(=O)C[C@@H]1C(=O)N1CCCC1 | nt | -17.3 | nt | nt | -5.0 | nt | nt
CC(SCc1ccccc1)C(=O)Nc1ccccc1Br (stereo unspecified) | 11.4* | -3.0 | 0.1 | -0.5 | 0.3 | -0.3 | -3.5
CSCCC(NC(=O)c1ccccc1)C(=O)N1CC=C(c2ccccc2)CC1 (stereo unspecified) | 9.3* | 1.1 | 0.0 | -6.1 | 1.8 | -0.9 | -0.2
COCCCNC(=S)N/N=C/c1ccc(O)cc1 | 12.9* | -5.4 | 0.0 | -4.3 | -1.7 | -0.9 | 0.4
O=C(c1cccc(F)c1)N(Cc1ccccn1)CC1CCCO1 (stereo unspecified) | nt | -6.1 | nt | nt | -0.2 | nt | nt
CC(c1ccco1)N(C(=O)C12CC3(C)CC(C)(CC(C)(C3)C1)C2)c1ccccn1 (stereo unspecified) | 12.7* | 1.7 | -0.1 | -5.0 | 3.2 | -0.5 | -2.9
COCC(=O)N(Cc1ccccc1)c1ccccc1C(=O)Nc1cc(OC)ccc1OC | nt | -11.9 | nt | nt | -0.5 | nt | nt
O=C(c1ccc(CS(=O)c2ccc(Br)cc2)o1)N1CCN(C2CCCCC2)CC1 (stereo unspecified) | 79.2* | -21.6 | -0.3 | nt | -6.7 | 0.3 | 2.3
O=C(Nc1cccc(Cl)c1Cl)c1ccccc1OCC(=O)N1CCOCC1 | 11.2* | -8.7 | 0.1 | -0.5 | 1.2 | 0.6 | -4.5
CC(C)CC(=O)N1CCc2cc(S(=O)(=O)N(C)Cc3ccco3)ccc21 | nt | -10.6 | nt | nt | -2.0 | nt | nt
SMILES | V-ATPase pH | ADAM10 inh | aDG glyco up | Lipid droplet | ADAM17 inh | MPTP block | VATPase regulator
COc1ccc(N2CCN(C(=O)c3ccc(S(=O)(=O)N4CCCCCC4)cc3)CC2)cc1 | 12.9* | -5.0 | 0.0 | nt | -5.5 | -0.9 | -1.1
COCCN(C(=O)COC(=O)CCn1c(C)csc1=O)c1c(N)n(Cc2ccccc2)c(=O)[nH]c1=O | 14.9* | 3.8 | -0.2 | nt | -3.5 | -0.1 | 2.1
COc1cccc(/C=c2\s/c(=C/C(=O)c3ccc(C)cc3)[nH]c2=O)c1OC | 8.0* | -0.8 | -0.3 | 19.6 | -1.8 | 3.2 | -54.4
CCOCC(=O)N1CCN(Cc2ccc3c(c2)OCO3)CC1 | 9.3* | -1.3 | -0.1 | 12.5 | -1.0 | 0.0 | 0.4
Cc1nc2ccccc2n1CC(=O)NN | 1.3 | -6.5 | 0.5 | 5.0 | -0.2 | 1.8 | nt
CC(C)(C)c1ccc(S(=O)(=O)NCC(=O)N2CCN(c3ncccn3)CC2)cc1 | nt | -0.7 | nt | nt | -1.4 | nt | nt
O=S1(=O)c2ccc(N3CC[C@H](O)C3)cc2O[C@@H]2CCN1C2 | nt | 6.1 | nt | nt | 0.4 | nt | nt
O=C(NCC(c1ccccc1)c1ccccc1)[C@H](Cc1ccccc1)NC1(C(=O)NC2CCCCC2)CCCCCC1 | nt | -0.9 | nt | nt | -0.3 | nt | nt
COc1ccc2cc(-c3cccc4[nH]cc(C)c34)ccc2c1 | nt | -78.3 | nt | nt | -37.6 | nt | nt
CCc1ccccc1NC(=O)c1cc(C)nn1-c1ccccc1 | nt | -7.5 | nt | nt | -3.2 | nt | nt
COc1ccc(-c2cc(C(=O)NCCCN3CCCC3=O)c3ccccc3n2)cc1 | 12.0* | i | -0.3 | nt | -357.3 | -1.8 | 2.9
COC(=O)[C@]12C[C@H](CC(=O)N3CCCC3)C(=O)N(CCc3ccc(OC)c(OC)c3)C1=C[C@H](C(C)C)O[C@@H]2C1CC1 | nt | -2.3 | nt | nt | -4.0 | nt | nt
Cc1ccc(-n2c(SCC(=O)C(C)(C)C)nnc2-c2cccc(C)c2)cc1 | nt | -6.3 | nt | nt | 3.7 | nt | nt
COc1ccc(-c2coc3c(C(=O)NCc4ccc(F)c(F)c4)cccc23)c(C)c1 | nt | 1.0 | 2.6 | nt | 0.8 | 24.1 | nt
CCCCn1c(=O)[nH]c(=O)c2c1nc(-c1ccc(C)c([N+](=O)[O-])c1)n2CC | 9.9* | -5.2 | 0.0 | 1.7 | -2.9 | 1.5 | -0.4
CCC(C)N(C(=O)CSc1nnc(-c2cc(OC)c(OC)c(OC)c2)o1)C(C)CC (stereo unspecified) | nt | -4.9 | nt | nt | -2.6 | nt | nt
CCc1ccc(CCNC(=O)OC2CCC23CCC(c2ccccc2)CC3)cc1 (stereo unspecified) | nt | 1.3 | nt | nt | -1.6 | nt | nt
CCCCCCCCN1C(=O)[C@@H](CC(=O)NCc2ccc(C)o2)C[C@@]2(C(=O)OC)C1=C[C@H](C(C)C)O[C@@H]2C1CC1 | nt | 5.6 | nt | nt | 1.0 | nt | nt
